In brackets after ≈: the same amount, converted by molar mass.
Legend:
Acetyl-CoA carboxylase 1 [1] = target: Acetyl-CoA carboxylase 1 (Homo sapiens, UniProt Q13085); test: Inhibition of human recombinant his-tagged ACC1 expressed in baculovirus/Sf9 cell assessed as inorganic phosphate formation […] measured after 1.5 hrs by Malachite green reagent method
[2] = Lipophilicity, log D of the compound; format: physicochemical; conditions: octanol/water
Acetyl-CoA carboxylase 2 = Acetyl-CoA carboxylase 2 (Homo sapiens, UniProt O00763); test: Inhibition of human recombinant his-tagged ACC2 expressed in baculovirus/Sf9 cell assessed as inorganic phosphate formation […] measured after 1.5 hrs by Malachite green reagent method
Sequence of Acetyl-CoA carboxylase 2 (O00763 whole entry): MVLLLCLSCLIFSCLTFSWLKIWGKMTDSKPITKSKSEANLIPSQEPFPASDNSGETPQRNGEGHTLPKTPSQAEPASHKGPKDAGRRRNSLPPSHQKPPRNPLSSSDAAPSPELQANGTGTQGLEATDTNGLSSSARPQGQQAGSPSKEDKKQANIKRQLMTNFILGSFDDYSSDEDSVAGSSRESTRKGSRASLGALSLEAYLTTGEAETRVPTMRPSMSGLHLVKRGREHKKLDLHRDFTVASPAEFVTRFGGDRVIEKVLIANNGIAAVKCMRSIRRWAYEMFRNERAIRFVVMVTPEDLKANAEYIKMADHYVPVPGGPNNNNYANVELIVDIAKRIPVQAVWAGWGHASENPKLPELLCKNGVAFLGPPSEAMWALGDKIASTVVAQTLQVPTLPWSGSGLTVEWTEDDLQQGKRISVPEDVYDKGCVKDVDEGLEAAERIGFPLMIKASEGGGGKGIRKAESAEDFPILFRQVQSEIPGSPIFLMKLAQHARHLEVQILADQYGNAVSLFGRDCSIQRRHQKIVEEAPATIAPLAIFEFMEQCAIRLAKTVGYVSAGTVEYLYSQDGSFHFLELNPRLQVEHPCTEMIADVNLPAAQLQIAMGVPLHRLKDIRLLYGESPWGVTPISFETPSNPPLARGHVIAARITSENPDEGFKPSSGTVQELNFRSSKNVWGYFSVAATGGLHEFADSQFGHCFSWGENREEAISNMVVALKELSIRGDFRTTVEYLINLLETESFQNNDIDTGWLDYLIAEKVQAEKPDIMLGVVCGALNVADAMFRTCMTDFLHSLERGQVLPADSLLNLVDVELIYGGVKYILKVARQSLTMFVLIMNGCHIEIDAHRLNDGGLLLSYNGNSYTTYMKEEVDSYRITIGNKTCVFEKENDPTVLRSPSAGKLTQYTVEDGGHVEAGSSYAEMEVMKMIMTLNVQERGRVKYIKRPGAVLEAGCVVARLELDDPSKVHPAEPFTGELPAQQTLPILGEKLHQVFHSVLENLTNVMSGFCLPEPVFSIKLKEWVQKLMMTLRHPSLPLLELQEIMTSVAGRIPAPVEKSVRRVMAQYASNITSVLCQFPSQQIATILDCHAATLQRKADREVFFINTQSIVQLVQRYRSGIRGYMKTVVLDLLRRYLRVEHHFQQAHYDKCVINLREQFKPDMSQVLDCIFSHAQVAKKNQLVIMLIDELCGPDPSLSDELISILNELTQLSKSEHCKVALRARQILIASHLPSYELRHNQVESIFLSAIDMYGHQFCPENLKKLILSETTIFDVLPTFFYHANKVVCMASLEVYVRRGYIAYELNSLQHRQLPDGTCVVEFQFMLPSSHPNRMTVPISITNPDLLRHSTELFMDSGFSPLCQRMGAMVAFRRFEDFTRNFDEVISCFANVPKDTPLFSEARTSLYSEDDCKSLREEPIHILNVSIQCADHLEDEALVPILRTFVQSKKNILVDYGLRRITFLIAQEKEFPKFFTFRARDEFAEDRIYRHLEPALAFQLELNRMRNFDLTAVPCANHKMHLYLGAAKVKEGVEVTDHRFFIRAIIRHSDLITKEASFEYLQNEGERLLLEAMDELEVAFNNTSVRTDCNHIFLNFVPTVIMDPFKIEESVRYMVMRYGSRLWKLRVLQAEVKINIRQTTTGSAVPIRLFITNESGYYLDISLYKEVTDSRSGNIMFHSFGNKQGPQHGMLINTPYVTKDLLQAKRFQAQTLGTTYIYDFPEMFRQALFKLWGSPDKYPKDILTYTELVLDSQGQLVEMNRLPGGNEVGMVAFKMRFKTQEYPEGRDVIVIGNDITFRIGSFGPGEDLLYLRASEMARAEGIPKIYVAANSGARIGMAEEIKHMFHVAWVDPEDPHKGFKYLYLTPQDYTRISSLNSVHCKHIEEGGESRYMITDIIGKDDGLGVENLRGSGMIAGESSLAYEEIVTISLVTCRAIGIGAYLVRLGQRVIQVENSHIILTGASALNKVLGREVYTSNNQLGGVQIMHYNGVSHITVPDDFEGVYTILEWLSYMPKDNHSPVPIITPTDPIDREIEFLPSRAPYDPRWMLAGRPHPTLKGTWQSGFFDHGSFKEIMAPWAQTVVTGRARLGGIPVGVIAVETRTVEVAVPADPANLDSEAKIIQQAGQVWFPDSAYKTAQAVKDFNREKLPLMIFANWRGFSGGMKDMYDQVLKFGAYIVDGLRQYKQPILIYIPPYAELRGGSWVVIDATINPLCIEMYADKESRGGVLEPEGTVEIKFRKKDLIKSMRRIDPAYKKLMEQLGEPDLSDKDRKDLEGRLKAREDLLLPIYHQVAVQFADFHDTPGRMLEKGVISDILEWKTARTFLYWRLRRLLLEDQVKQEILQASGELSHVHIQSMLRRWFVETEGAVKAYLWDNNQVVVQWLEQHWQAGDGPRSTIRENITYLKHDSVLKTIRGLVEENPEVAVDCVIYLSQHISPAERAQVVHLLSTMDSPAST

CYP2C9 = CYP2C9 (Homo sapiens, UniProt P11712); test: Inhibition of CYP2C9 at 13 uM; format: ADME
Sequence of CYP2C9 (P11712 whole entry): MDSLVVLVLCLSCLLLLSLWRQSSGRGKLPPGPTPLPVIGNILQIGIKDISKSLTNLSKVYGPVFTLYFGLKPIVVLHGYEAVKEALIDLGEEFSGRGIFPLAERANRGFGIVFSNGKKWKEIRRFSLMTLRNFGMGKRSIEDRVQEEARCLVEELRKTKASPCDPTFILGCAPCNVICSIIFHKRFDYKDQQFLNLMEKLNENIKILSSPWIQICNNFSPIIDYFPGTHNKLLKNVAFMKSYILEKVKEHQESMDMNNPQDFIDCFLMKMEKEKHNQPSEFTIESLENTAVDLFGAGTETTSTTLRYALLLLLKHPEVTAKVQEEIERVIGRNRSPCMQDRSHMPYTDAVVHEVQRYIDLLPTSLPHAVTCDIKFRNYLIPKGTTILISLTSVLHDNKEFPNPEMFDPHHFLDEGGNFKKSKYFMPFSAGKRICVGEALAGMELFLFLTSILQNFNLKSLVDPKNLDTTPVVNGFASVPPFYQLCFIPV

[3] = Intrinsic clearance in human liver microsome at 1 uM after 30 mins by LC-UV/MS analysis; format: ADME; conditions: liver microsomes
[4] = Solubility of the compound after 16 hrs by LC-UV/MS analysis; format: physicochemical
CYP2C19 = CYP2C19 (Homo sapiens, UniProt P33261); test: Inhibition of CYP2C19 at 13 uM; format: ADME
Sequence of CYP2C19 (P33261 whole entry): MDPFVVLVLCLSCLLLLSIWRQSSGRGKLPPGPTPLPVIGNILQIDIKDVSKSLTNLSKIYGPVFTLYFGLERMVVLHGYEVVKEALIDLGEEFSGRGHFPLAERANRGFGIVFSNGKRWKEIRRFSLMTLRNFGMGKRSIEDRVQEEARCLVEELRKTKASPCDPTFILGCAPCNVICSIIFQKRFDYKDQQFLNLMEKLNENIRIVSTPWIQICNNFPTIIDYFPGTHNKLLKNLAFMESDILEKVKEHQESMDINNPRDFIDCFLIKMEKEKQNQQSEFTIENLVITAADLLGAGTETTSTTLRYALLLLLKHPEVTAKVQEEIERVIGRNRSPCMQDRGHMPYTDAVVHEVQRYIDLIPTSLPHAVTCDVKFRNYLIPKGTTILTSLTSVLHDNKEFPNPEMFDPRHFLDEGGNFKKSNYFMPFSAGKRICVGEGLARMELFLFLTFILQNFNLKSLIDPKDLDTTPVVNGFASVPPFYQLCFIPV

CYP3A4 = CYP3A4 (Homo sapiens, UniProt P08684); test: Inhibition of CYP3A4 at 13 uM; format: ADME
Sequence of CYP3A4 (P08684 whole entry): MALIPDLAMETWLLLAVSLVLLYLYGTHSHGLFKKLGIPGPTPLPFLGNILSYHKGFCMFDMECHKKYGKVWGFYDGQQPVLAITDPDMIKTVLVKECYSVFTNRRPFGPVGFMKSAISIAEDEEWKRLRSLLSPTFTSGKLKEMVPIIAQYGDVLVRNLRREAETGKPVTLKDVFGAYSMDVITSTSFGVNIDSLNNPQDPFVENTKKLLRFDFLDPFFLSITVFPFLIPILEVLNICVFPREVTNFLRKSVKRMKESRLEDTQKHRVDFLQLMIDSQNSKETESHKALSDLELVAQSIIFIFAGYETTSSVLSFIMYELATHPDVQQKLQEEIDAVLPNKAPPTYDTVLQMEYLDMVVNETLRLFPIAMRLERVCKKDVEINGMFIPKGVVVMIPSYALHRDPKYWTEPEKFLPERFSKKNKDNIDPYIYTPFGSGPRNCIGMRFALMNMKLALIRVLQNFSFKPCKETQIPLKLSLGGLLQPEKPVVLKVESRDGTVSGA

CYP1A2 = target: T1, CYP1A2 (Homo sapiens, UniProt P05177); test: Inhibition of CYP1A2 at 13 uM; format: ADME
T1 sequence (P05177 whole entry): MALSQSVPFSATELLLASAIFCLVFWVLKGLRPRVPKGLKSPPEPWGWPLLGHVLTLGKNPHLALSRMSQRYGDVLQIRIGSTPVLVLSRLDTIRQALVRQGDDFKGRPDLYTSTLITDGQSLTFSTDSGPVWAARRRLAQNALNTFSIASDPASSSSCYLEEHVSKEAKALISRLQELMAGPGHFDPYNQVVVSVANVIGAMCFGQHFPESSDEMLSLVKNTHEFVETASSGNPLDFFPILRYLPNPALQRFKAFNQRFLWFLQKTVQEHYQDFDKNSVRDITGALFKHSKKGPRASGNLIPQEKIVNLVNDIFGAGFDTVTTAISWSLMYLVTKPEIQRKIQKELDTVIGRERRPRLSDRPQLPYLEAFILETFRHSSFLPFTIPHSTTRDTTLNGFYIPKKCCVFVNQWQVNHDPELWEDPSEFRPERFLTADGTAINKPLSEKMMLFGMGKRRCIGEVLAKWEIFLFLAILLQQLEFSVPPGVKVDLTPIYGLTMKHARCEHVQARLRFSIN

CYP2D6 = CYP2D6 (Homo sapiens, UniProt P10635); test: Inhibition of CYP2D6 at 13 uM; format: ADME
Sequence of CYP2D6 (P10635 whole entry): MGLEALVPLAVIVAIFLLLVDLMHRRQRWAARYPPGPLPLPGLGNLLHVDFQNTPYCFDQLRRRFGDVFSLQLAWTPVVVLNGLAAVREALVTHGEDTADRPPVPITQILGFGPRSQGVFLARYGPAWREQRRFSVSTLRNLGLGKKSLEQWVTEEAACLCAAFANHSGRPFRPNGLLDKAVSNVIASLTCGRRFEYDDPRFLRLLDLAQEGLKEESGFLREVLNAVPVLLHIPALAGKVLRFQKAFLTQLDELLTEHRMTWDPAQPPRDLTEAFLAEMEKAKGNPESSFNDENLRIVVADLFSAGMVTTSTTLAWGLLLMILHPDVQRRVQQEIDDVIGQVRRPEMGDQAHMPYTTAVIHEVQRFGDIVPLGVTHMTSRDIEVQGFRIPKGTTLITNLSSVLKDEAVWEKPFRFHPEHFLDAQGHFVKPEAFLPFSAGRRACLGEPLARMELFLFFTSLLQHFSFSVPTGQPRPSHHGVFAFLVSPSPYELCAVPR

[5] = Clearance in Sprague-Dawley rat at 3 to 5 umol/kg, iv; format: ADME, organism-based; conditions: in vivo
[6] = Fraction unbound in rat plasma at 10 uM after 18 hrs by equilibrium dialysis method; format: ADME, cell-free
[7] = Fraction unbound in human plasma at 10 uM after 18 hrs by equilibrium dialysis method; format: ADME, cell-free
Rattus norvegicus [8] = test: Ratio of […] to fraction unbound in Sprague-Dawley rat at 3 to 5 umol/kg, iv; format: ADME, organism-based; conditions: in vivo
[9] = Clearance in C57BL/6 mouse at 5 umol/kg, iv and 10 umol/kg, po; format: ADME, organism-based; conditions: in vivo
[10] = Oral bioavailability in C57BL/6 mouse at 10 umol/kg; format: ADME, organism-based; conditions: in vivo
Rattus norvegicus [11] = test: Antiobesity activity in obese Zucker rat assessed as reduction in hepatic malonyl-coA level, iv administered 2 hrs; format: functional; set-up: scale not given: the % may be the effect or the level left
Outline: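 Obese Zucker rats were anaesthetized with Inactin (180 mg/kg ip), tracheotomized and fitted with carotid and jugular catheters. After 1.5 h post-surgery stabilization at 37.5 °C, compound or vehicle was infused iv; lean vehicle controls were included. Hepatic malonyl-CoA was measured by ion-pair HPLC–negative ESI MS/MS against a ¹³C₃ internal standard and related to plasma free exposure (fu×Cp/rat ACC2 IC50).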

[12] = Volume of distribution in C57BL/6 mouse at 5 umol/kg, iv and 10 umol/kg, po; format: ADME, organism-based; conditions: in vivo
[13] = Half life in C57BL/6 mouse at 10 umol/kg, po; format: ADME, organism-based; conditions: in vivo
[14] = target: Acetyl-Coenzyme A carboxylase 2 (Rattus norvegicus, UniProt Q1HEC0); test: Inhibition of ACC2 […] preincubated for 15 mins measured after 1.5 hrs using Malachite green reagent method
Acetyl-CoA carboxylase 1 [15] = target: Acetyl-CoA carboxylase 1 (Rattus norvegicus, UniProt P11497); test: Inhibition of rat ACC1 assessed as inorganic phosphate generation preincubated for 5 mins measured after 1.5 hrs using Malachite green reagent method
[16] = Apparent permeability from apical to basolateral side of human Caco2 cells at pH 7.4 by LCMS; format: ADME, cell-based; conditions: Caco-2, pH 7.4
Homo sapiens = organism: Homo sapiens; test: Ratio IC50 for human ACC2 to IC50 for human ACC1
Cytochrome P450 1A2 = target: T2, Cytochrome P450 1A2 (Homo sapiens, UniProt P05177); test: Inhibition of CYP1A2; format: ADME
T2 sequence (P05177 whole entry): T1 sequence (P05177 whole entry)

Cytochrome P450 3A4 = Cytochrome P450 3A4 (Homo sapiens, UniProt P08684); test: Inhibition of CYP3A4; format: ADME
Sequence of Cytochrome P450 3A4 (P08684 whole entry): as the sequence (P08684 whole entry) above

Cytochrome P450 2C9 = Cytochrome P450 2C9 (Homo sapiens, UniProt P11712); test: Inhibition of CYP2C9; format: ADME
Sequence of Cytochrome P450 2C9 (P11712 whole entry): as the sequence (P11712 whole entry) above

[17] = Volume of distribution in C57BL/6 mouse at 33 umol/kg, iv and po; format: ADME, organism-based; conditions: in vivo
[18] = Half life in C57BL/6 mouse at 33 umol/kg, po; format: ADME, organism-based; conditions: in vivo
[19] = Oral bioavailability in C57BL/6 mouse at 33 umol/kg; format: ADME, organism-based; conditions: in vivo
[20] = Clearance in C57BL/6 mouse at 33 umol/kg, iv and po; format: ADME, organism-based; conditions: in vivo

SMILES	IC50 (Acetyl-CoA carboxylase 1 [1]) [µM]	logD [2]	IC50 (Acetyl-CoA carboxylase 2) [µM]	further results
CC(C)(C)OC(=O)NC[C@H]1CC[C@H](CNC(=O)c2cc(-c3ccc(CN)cc3)nc3ccccc23)CC1	1.7	3.2		
CN(C)CCn1cc(-c2cc(C(=O)NC[C@H]3CC[C@H](CNC(=O)OC(C)(C)C)CC3)c3ccccc3n2)cn1	1.3	3.6		
CC(C)(C)OC(=O)NC[C@H]1CC[C@H](CNC(=O)c2cc(-c3ccccc3)nc3[nH]ccc23)CC1		4.7	0.78	
CC(C)(C)OC(=O)NC[C@H]1CC[C@H](CNC(=O)c2cc(N3CCC(CCN4CC(O)C4)CC3)nc3ccccc23)CC1	1	3.6		clearance [9]: 33 mL/min/kg; bioavailability [10]: 135%; microsomal CLint at 1 µM [3]: 16 µL/min/mg; clearance [5]: 70 mL/min/kg; Activity (Rattus norvegicus [11]): 50%; Vd [12]: 3.6 L/kg; half-life [13]: 4.3 h; solubility at 16 h [4]: 80 µM (≈ 46.4 µg/mL); IC50 [14]: 0.15 µM; IC50 (Acetyl-CoA carboxylase 1 [15]): 0.25 µM; fraction unbound at 18 h, 10 µM [7]: 0.033
Cc1noc(C)c1-c1cc(C(=O)NC[C@H]2CC[C@H](CNC(=O)OC(C)(C)C)CC2)c2ccccc2n1		5		
CC(C)(C)OC(=O)NC[C@H]1CC[C@H](CNC(=O)c2cc(-c3ccncc3)nc3ccccc23)CC1	1.1	4.4		microsomal CLint at 1 µM [3]: 146 µL/min/mg; solubility at 16 h [4]: < 1 µM
CC(C)(C)OC(=O)NC[C@H]1CC[C@H](CNC(=O)c2cc(N3CCC(CN)CC3)nc3ccccc23)CC1	4.3	3.2	0.69	
CC(C)(C)OC(=O)NC[C@H]1CC[C@H](CNC(=O)c2ccnc(-c3ccccc3)c2)CC1		4.7		
CC(C)(C)OC(=O)NC[C@H]1CC[C@H](CNC(=O)c2cc(N3CCNCC3)nc3ccccc23)CC1	13	2.9		
O=C(c1c2ccccc2cc2ccccc12)N1CCC(N2CCC[C@@H](C(=O)N3CCOCC3)C2)CC1				Activity (Rattus norvegicus [11]): 50%
CN(C)CCC1CCN(c2cc(C(=O)NC[C@H]3CC[C@H](CNC(=O)OCC(C)(C)C)CC3)c3ccccc3n2)CC1	1	4	0.13	Vd [17]: 9.6 L/kg; half-life [18]: 2.9 h; bioavailability [19]: 115%; clearance [20]: 52 mL/min/kg
CN(C)CCC1CCN(c2cc(C(=O)NC[C@H]3CC[C@H](COC(=O)NC(C)(C)C)CC3)c3ccccc3n2)CC1	9.9	3.6	1.7	
CC(C)(C)OC(=O)NC[C@H]1CC[C@H](CNC(=O)c2cc(-c3ccc(C(=O)O)cc3)nc3ccccc23)CC1	2.9	2.5	0.75	
CC(C)(C)OC(=O)NC[C@H]1CC[C@H](CNS(=O)(=O)c2ccc3ccccc3c2)CC1			2.5	

Continued, in another order:

IC50 (Acetyl-CoA carboxylase 1 [1]) [µM]	logD [2]	IC50 (Acetyl-CoA carboxylase 2) [µM]	SMILES	further results
	4.9		CC(C)(C)OC(=O)NC[C@H]1CC[C@H](CNC(=O)c2cc(Cl)nc3ccccc23)CC1	
	5.3		Cc1cc(C(=O)NC[C@H]2CC[C@H](CNC(=O)OC(C)(C)C)CC2)cc(-c2ccccc2)n1	
8	2.6	1.4	CCOC(=O)NC[C@H]1CC[C@H](CNC(=O)c2cc(N3CCC(CCN(C)C)CC3)nc3ccccc23)CC1	
5.3	3.4	0.73	CN(C)CCN1CCN(c2cc(C(=O)NC[C@H]3CC[C@H](CNC(=O)OC(C)(C)C)CC3)c3ccccc3n2)CC1	inhibition at 13 µM (CYP2C9): < 50%; microsomal CLint at 1 µM [3]: < 12 µL/min/mg; solubility at 16 h [4]: 73 µM (≈ 40.4 µg/mL); inhibition at 13 µM (CYP2C19): < 50%; inhibition at 13 µM (CYP3A4): < 50%; inhibition at 13 µM (CYP1A2): < 50%; inhibition at 13 µM (CYP2D6): < 50%
	5.9	0.21	CC(C)(C)OC(=O)NC[C@H]1CC[C@H](CNC(=O)c2cc(-c3ccccc3)nc3ccccc23)CC1	microsomal CLint at 1 µM [3]: 124 µL/min/mg; clearance [5]: 60 mL/min/kg; fraction unbound at 18 h, 10 µM [6]: 0.005; solubility at 16 h [4]: < 1 µM; fraction unbound at 18 h, 10 µM [7]: 0.001; Ratio (Rattus norvegicus [8]): 12000
	3		CN(C)CCOC1CN(c2cc(C(=O)NC[C@H]3CC[C@H](CNC(=O)OC(C)(C)C)CC3)c3ccccc3n2)C1	
		3.6	O=C(c1cc(-c2ccccc2)nc2ccccc12)N1CCN(Cc2ccc3c(c2)OCO3)CC1	
		0.69	CC(C)(C)OC(=O)NC[C@H]1CC[C@H](CNS(=O)(=O)c2cc(-c3ccccc3)nc3ccccc23)CC1	
0.78	3.2	0.089	CC(C)(C)OC(=O)NC[C@H]1CC[C@H](CNC(=O)c2cc(N3CCC(CCN)CC3)nc3ccccc23)CC1	Papp A→B [16]: 0.5 ×10⁻⁶ cm/s
2.3	4.5	0.23	CC(C)(C)OC(=O)NC[C@H]1CC[C@H](CNC(=O)c2cc(N3CCC(CCO)CC3)nc3ccccc23)CC1	Ratio IC50 (Homo sapiens): 10
0.24	3.4	0.052	CC(C)(C)OC(=O)NC[C@H]1CC[C@H](CNC(=O)c2cc(-c3cccc(CN)c3)nc3ccccc23)CC1	IC50 (Cytochrome P450 1A2): 4 µM; microsomal CLint at 1 µM [3]: 14 µL/min/mg; clearance [5]: 104 mL/min/kg; solubility at 16 h [4]: 8 µM (≈ 4.02 µg/mL); IC50 (Cytochrome P450 3A4): 2.4 µM; IC50 (Cytochrome P450 2C9): 0.8 µM
		1	CC(C)(C)OC(=O)NC[C@H]1CC[C@@H](CNC(=O)c2cc(-c3ccccc3)nc3ccccc23)CC1	
	2.3		CN(C)CCC1CCN(c2cc(C(=O)NC[C@H]3CC[C@H](CNC(=O)OC4CCOCC4)CC3)c3ccccc3n2)CC1	
2.3	3.5	0.57	CC(C)(C)OC(=O)NC[C@H]1CC[C@H](CNC(=O)c2cc(-c3cn[nH]c3)nc3ccccc23)CC1	

Source: ChEMBL document CHEMBL1817551, “Design of small molecule inhibitors of acetyl-CoA carboxylase 1 and 2 showing reduction of hepatic malonyl-CoA levels in vivo in obese Zucker rats” (Bioorg Med Chem, 2011)
